Assay results taken from ChEMBL document CHEMBL4130571, “(+)- and (-)-Ecarlottones, Uncommon Chalconoids from Fissistigma latifolium with Pro-Apoptotic Activity” (J Nat Prod, 2017).
Calls of active or inactive are those of the source. No cut-off for these calls is given here.

Tests used:
[1] = target: Induced myeloid leukemia cell differentiation protein Mcl-1/BH3-interacting domain death agonist (Homo sapiens, UniProt Q07820); assay: Inhibition of His-tagged MCL1 (unknown origin)/5-carboxyfluorescein-labeled Bid (unknown origin) protein protein interaction after 1 hr by fluorescence polarization assay
How it was run: (§1)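 Competition FP assay displacing a fluorescent-tagged BH3-domain probe (Bak peptide for Bcl-xL, Bid peptide for Mcl-1). Run in triplicate, with reference BH3-mimetic positive controls.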

HUVEC (Homo sapiens) = assay: Cytotoxicity against HUVEC cells up to 10 uM
Bcl-xL/BAK = Bcl-xL/BAK (Homo sapiens, UniProt Q07817); assay: Inhibition of His-tagged Bcl-xL (unknown origin)/5-carboxyfluorescein-labeled Bak (unknown origin) protein protein interaction after 1 hr by fluorescence polarization assay; how it was run: as §1
KB = assay: Cytotoxicity against human KB cells up to 10 uM; assay type: functional, cell-based

Chain of Bcl-xL/BAK (Q07817 whole entry): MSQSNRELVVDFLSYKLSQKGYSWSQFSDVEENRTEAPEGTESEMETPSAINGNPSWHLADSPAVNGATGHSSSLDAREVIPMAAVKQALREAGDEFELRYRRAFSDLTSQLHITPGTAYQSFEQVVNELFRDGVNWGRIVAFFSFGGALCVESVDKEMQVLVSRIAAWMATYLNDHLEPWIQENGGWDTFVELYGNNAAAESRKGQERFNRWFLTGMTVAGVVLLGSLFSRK
Chain of Bcl-xL/BAK (Q16611 whole entry, further chain): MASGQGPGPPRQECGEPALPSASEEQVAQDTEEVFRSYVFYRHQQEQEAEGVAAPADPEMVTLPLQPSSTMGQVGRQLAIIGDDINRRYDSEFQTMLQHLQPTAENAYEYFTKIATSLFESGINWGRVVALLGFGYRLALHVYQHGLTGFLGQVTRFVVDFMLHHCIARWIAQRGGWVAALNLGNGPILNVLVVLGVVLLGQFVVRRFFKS
Chain of Induced myeloid leukemia cell differentiation protein Mcl-1/BH3-interacting domain death agonist (Q07820 whole entry, the tested form may be a part): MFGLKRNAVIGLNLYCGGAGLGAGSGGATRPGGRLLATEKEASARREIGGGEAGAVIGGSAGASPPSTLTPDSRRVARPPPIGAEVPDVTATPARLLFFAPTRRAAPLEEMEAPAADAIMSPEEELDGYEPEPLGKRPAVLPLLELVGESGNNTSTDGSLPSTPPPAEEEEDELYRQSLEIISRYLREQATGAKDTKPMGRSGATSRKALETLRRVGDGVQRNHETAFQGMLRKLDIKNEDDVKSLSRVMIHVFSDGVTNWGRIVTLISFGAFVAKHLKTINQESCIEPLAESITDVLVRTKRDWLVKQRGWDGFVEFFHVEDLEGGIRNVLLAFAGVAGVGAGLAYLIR
Chain of Induced myeloid leukemia cell differentiation protein Mcl-1/BH3-interacting domain death agonist (P55957 whole entry, further chain, the tested form may be a part): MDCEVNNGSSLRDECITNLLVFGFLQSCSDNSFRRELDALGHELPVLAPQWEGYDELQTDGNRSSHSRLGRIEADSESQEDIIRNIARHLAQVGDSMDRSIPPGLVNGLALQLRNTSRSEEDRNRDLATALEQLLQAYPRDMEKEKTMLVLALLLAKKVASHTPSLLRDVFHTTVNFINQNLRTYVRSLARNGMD

| Compound | Ki [1] [µM] | Activity (HUVEC (Homo sapiens)) | Ki (Bcl-xL/BAK) [µM] | Activity (KB) |
| --- | --- | --- | --- | --- |
| COC1=C(O)C(=O)/C(=C(\O)[C@H]2CC=C(CCC=C(C)C)C[C@@H]2c2ccccc2)C(=O)C1=O | 7.4 | inactive | > 23 | inactive |
| COC1=C(OC)C(=O)C2=C(O[C@@H](c3ccccc3)CC2=O)C1=O | > 33 | inactive | > 23 | inactive |
| COC1=C(O)C(=O)/C(=C(\O)[C@@H]2CC=C(CCC=C(C)C)C[C@H]2c2ccccc2)C(=O)C1=O | 2.4 | inactive | 4.8 | inactive |
| CC(C)=CCC[C@H](C)[C@@H]1C=C[C@]2(C(=O)O)[C@@H](CC(C)=C[C@H]2/C=C(\C)C2CCC(C(=O)O)CC2)C1 (some centres not stated) |  |  | 2.6 |  |
| COc1c(O)c2c(c(O)c1OC)C(=O)C[C@H](c1ccccc1)O2 | > 33 | inactive | > 23 | inactive |
| COC1=C(O)C(=O)/C(=C(\O)C2CC=C(CCC=C(C)C)CC2c2ccccc2)C(=O)C1=O (racemic) | 3.1 | inactive | 17.5 | inactive |
| CC(C)=CCCC1=CCC(C(=O)O)C(c2ccccc2)C1 (racemic) | > 33 | inactive | > 23 | inactive |
| CC(=O)C1CC=C(CCC=C(C)C)CC1c1ccccc1 (racemic) | > 33 | inactive | > 23 | inactive |
| CC(=O)C1CC(CCC=C(C)C)=CCC1c1ccccc1 (racemic) | > 33 | inactive | > 23 | inactive |
| COc1cc(/C=C/c2ccccc2)oc(=O)c1 [DESMETHOXYYANGONIN] | > 33 | inactive | > 23 | inactive |
